System: Fibroblast
Assay: Multiplex assay against human fibroblast
Assay type: toxicity, cell-based
Method in brief: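 Imaging took place on a CQ1 microscope at 37°C and 5% CO2 once compound had been added to live cells stained at seeding with Hoechst33342, BioTracker Green Microtubule Cytoskeleton Dye, MitoTracker Red and Annexin V Alexa Fluor 680. CellPathfinder machine-learning gating classed cells as Hoechst high-intensity objects or normal cells, classed normal cells as having healthy, pyknosed or fragmented nuclei, and classed pyknosed cells as mitotic or apoptotic. Tubulin, mitochondrial-mass and membrane-permeability phenotypes are per cents of the healthy-nucleus cells.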

[1] = 12 h, 1 µM, compound concentration 1 uM, replicate 1
[2] = 12 h, 1 µM, compound concentration 1 uM, replicate 2
[3] = 12 h, 10 µM, compound concentration 10 uM, replicate 1
[4] = 12 h, 10 µM, compound concentration 10 uM, replicate 2
[5] = 24 h, 1 µM, compound concentration 1 uM, replicate 1
[6] = 24 h, 1 µM, compound concentration 1 uM, replicate 2
[7] = 24 h, 10 µM, compound concentration 10 uM, replicate 1
[8] = 24 h, 10 µM, compound concentration 10 uM, replicate 2
[9] = 48 h, 1 µM, compound concentration 1 uM, replicate 1
[10] = 48 h, 1 µM, compound concentration 1 uM, replicate 2
[11] = 48 h, 10 µM, compound concentration 10 uM, replicate 1
[12] = 48 h, 10 µM, compound concentration 10 uM, replicate 2

CNC[C@H](O)c1ccc(O)c(O)c1 [EPINEPHRINE]
Population Apoptotic (%) [1]: 36%
Population Fragmented Nuclei (%) [1]: 17%
Population Healthy Nuclei (%) [1]: 66%
Population Hoechst High Intensity Objects (%) [1]: 1%
Population Membrane Permeable-Phenotype (%) [1]: 1%
Population Mitochondria Different-Phenotype (%) [1]: 3%
Population Mitotic Cells (%) [1]: 63%
Population Normal (%) [1]: 98%
Population Pyknosed Nuclei (%) [1]: 16%
Population Tubulin-Different-Phenotype (%) [1]: 15%
Population Apoptotic (%) [2]: 40%
Population Fragmented Nuclei (%) [2]: 38%
Population Healthy Nuclei (%) [2]: 44%
Population Membrane Permeable-Phenotype (%) [2]: 13%
Population Mitochondria Different-Phenotype (%) [2]: 7%
Population Mitotic Cells (%) [2]: 60%
Population Pyknosed Nuclei (%) [2]: 17%
Population Tubulin-Different-Phenotype (%) [2]: 42%
Population Apoptotic (%) [3]: 40%
Population Fragmented Nuclei (%) [3]: 18%
Population Healthy Nuclei (%) [3]: 61%
Population Hoechst High Intensity Objects (%) [3]: 3%
Population Membrane Permeable-Phenotype (%) [3]: 1%
Population Mitochondria Different-Phenotype (%) [3]: 6%
Population Mitotic Cells (%) [3]: 60%
Population Normal (%) [3]: 96%
Population Pyknosed Nuclei (%) [3]: 20%
Population Tubulin-Different-Phenotype (%) [3]: 23%
Population Apoptotic (%) [4]: 32%
Population Fragmented Nuclei (%) [4]: 39%
Population Healthy Nuclei (%) [4]: 37%
Population Hoechst High Intensity Objects (%) [4]: 7%
Population Membrane Permeable-Phenotype (%) [4]: 12%
Population Mitochondria Different-Phenotype (%) [4]: 8%
Population Mitotic Cells (%) [4]: 67%
Population Normal (%) [4]: 92%
Population Pyknosed Nuclei (%) [4]: 23%
Population Tubulin-Different-Phenotype (%) [4]: 55%
Population Apoptotic (%) [5]: 54%
Population Fragmented Nuclei (%) [5]: 12%
Population Healthy Nuclei (%) [5]: 70%
Population Hoechst High Intensity Objects (%) [5]: 0%
Population Membrane Permeable-Phenotype (%) [5]: 0%
Population Mitochondria Different-Phenotype (%) [5]: 3%
Population Mitotic Cells (%) [5]: 45%
Population Normal (%) [5]: 99%
Population Pyknosed Nuclei (%) [5]: 16%
Population Tubulin-Different-Phenotype (%) [5]: 11%
Population Apoptotic (%) [6]: 23%
Population Fragmented Nuclei (%) [6]: 38%
Population Healthy Nuclei (%) [6]: 47%
Population Hoechst High Intensity Objects (%) [6]: 3%
Population Membrane Permeable-Phenotype (%) [6]: 12%
Population Mitochondria Different-Phenotype (%) [6]: 6%
Population Mitotic Cells (%) [6]: 76%
Population Normal (%) [6]: 96%
Population Pyknosed Nuclei (%) [6]: 14%
Population Tubulin-Different-Phenotype (%) [6]: 32%
Population Apoptotic (%) [7]: 65%
Population Fragmented Nuclei (%) [7]: 16%
Population Healthy Nuclei (%) [7]: 60%
Population Hoechst High Intensity Objects (%) [7]: 3%
Population Membrane Permeable-Phenotype (%) [7]: 0%
Population Mitochondria Different-Phenotype (%) [7]: 5%
Population Mitotic Cells (%) [7]: 34%
Population Normal (%) [7]: 96%
Population Pyknosed Nuclei (%) [7]: 23%
Population Tubulin-Different-Phenotype (%) [7]: 21%
Population Apoptotic (%) [8]: 38%
Population Fragmented Nuclei (%) [8]: 39%
Population Healthy Nuclei (%) [8]: 44%
Population Membrane Permeable-Phenotype (%) [8]: 12%
Population Mitochondria Different-Phenotype (%) [8]: 4%
Population Mitotic Cells (%) [8]: 61%
Population Pyknosed Nuclei (%) [8]: 15%
Population Tubulin-Different-Phenotype (%) [8]: 51%
Population Apoptotic (%) [9]: 50%
Population Fragmented Nuclei (%) [9]: 17%
Population Healthy Nuclei (%) [9]: 67%
Population Hoechst High Intensity Objects (%) [9]: 1%
Population Membrane Permeable-Phenotype (%) [9]: 0%
Population Mitochondria Different-Phenotype (%) [9]: 6%
Population Mitotic Cells (%) [9]: 50%
Population Normal (%) [9]: 98%
Population Pyknosed Nuclei (%) [9]: 15%
Population Tubulin-Different-Phenotype (%) [9]: 23%
Population Apoptotic (%) [10]: 38%
Population Fragmented Nuclei (%) [10]: 41%
Population Healthy Nuclei (%) [10]: 48%
Population Membrane Permeable-Phenotype (%) [10]: 6%
Population Mitochondria Different-Phenotype (%) [10]: 5%
Population Mitotic Cells (%) [10]: 61%
Population Pyknosed Nuclei (%) [10]: 10%
Population Tubulin-Different-Phenotype (%) [10]: 45%
Population Apoptotic (%) [11]: 77%
Population Fragmented Nuclei (%) [11]: 20%
Population Healthy Nuclei (%) [11]: 65%
Population Hoechst High Intensity Objects (%) [11]: 2%
Population Membrane Permeable-Phenotype (%) [11]: 2%
Population Mitochondria Different-Phenotype (%) [11]: 4%
Population Mitotic Cells (%) [11]: 22%
Population Normal (%) [11]: 97%
Population Pyknosed Nuclei (%) [11]: 13%
Population Tubulin-Different-Phenotype (%) [11]: 32%
Population Apoptotic (%) [12]: 37%
Population Fragmented Nuclei (%) [12]: 50%
Population Healthy Nuclei (%) [12]: 44%
Population Hoechst High Intensity Objects (%) [12]: 3%
Population Membrane Permeable-Phenotype (%) [12]: 6%
Population Mitochondria Different-Phenotype (%) [12]: 3%
Population Mitotic Cells (%) [12]: 62%
Population Normal (%) [12]: 96%
Population Pyknosed Nuclei (%) [12]: 5%
Population Tubulin-Different-Phenotype (%) [12]: 46%

O=C(NCCO)c1cccc(-c2cc(Nc3ccc(OC(F)(F)F)cc3)ncn2)c1
Population Apoptotic (%) [1]: 46%
Population Fragmented Nuclei (%) [1]: 16%
Population Healthy Nuclei (%) [1]: 60%
Population Hoechst High Intensity Objects (%) [1]: 3%
Population Membrane Permeable-Phenotype (%) [1]: 1%
Population Mitochondria Different-Phenotype (%) [1]: 6%
Population Mitotic Cells (%) [1]: 53%
Population Normal (%) [1]: 96%
Population Pyknosed Nuclei (%) [1]: 24%
Population Tubulin-Different-Phenotype (%) [1]: 33%
Total Cell Count [1]: 130
Population Apoptotic (%) [2]: 38%
Population Fragmented Nuclei (%) [2]: 29%
Population Healthy Nuclei (%) [2]: 46%
Population Hoechst High Intensity Objects (%) [2]: 4%
Population Membrane Permeable-Phenotype (%) [2]: 10%
Population Mitochondria Different-Phenotype (%) [2]: 8%
Population Mitotic Cells (%) [2]: 61%
Population Normal (%) [2]: 95%
Population Pyknosed Nuclei (%) [2]: 23%
Population Tubulin-Different-Phenotype (%) [2]: 46%
Total Cell Count [2]: 149
Population Apoptotic (%) [3]: 37%
Population Fragmented Nuclei (%) [3]: 17%
Population Healthy Nuclei (%) [3]: 59%
Population Hoechst High Intensity Objects (%) [3]: 5%
Population Membrane Permeable-Phenotype (%) [3]: 0%
Population Mitochondria Different-Phenotype (%) [3]: 13%
Population Mitotic Cells (%) [3]: 62%
Population Normal (%) [3]: 94%
Population Pyknosed Nuclei (%) [3]: 22%
Population Tubulin-Different-Phenotype (%) [3]: 54%
Total Cell Count [3]: 185
Population Apoptotic (%) [4]: 40%
Population Fragmented Nuclei (%) [4]: 22%
Population Healthy Nuclei (%) [4]: 36%
Population Hoechst High Intensity Objects (%) [4]: 10%
Population Membrane Permeable-Phenotype (%) [4]: 11%
Population Mitochondria Different-Phenotype (%) [4]: 11%
Population Mitotic Cells (%) [4]: 59%
Population Normal (%) [4]: 89%
Population Pyknosed Nuclei (%) [4]: 40%
Population Tubulin-Different-Phenotype (%) [4]: 79%
Total Cell Count [4]: 192
Population Apoptotic (%) [5]: 56%
Population Fragmented Nuclei (%) [5]: 16%
Population Healthy Nuclei (%) [5]: 60%
Population Hoechst High Intensity Objects (%) [5]: 1%
Population Membrane Permeable-Phenotype (%) [5]: 2%
Population Mitochondria Different-Phenotype (%) [5]: 4%
Population Mitotic Cells (%) [5]: 43%
Population Normal (%) [5]: 98%
Population Pyknosed Nuclei (%) [5]: 22%
Population Tubulin-Different-Phenotype (%) [5]: 33%
Total Cell Count [5]: 135
Population Apoptotic (%) [6]: 52%
Population Fragmented Nuclei (%) [6]: 24%
Population Healthy Nuclei (%) [6]: 50%
Population Hoechst High Intensity Objects (%) [6]: 2%
Population Membrane Permeable-Phenotype (%) [6]: 5%
Population Mitochondria Different-Phenotype (%) [6]: 5%
Population Mitotic Cells (%) [6]: 47%
Population Normal (%) [6]: 97%
Population Pyknosed Nuclei (%) [6]: 25%
Population Tubulin-Different-Phenotype (%) [6]: 42%
Total Cell Count [6]: 139
Population Apoptotic (%) [7]: 50%
Population Fragmented Nuclei (%) [7]: 14%
Population Healthy Nuclei (%) [7]: 61%
Population Hoechst High Intensity Objects (%) [7]: 11%
Population Membrane Permeable-Phenotype (%) [7]: 1%
Population Mitochondria Different-Phenotype (%) [7]: 21%
Population Mitotic Cells (%) [7]: 50%
Population Normal (%) [7]: 88%
Population Pyknosed Nuclei (%) [7]: 24%
Population Tubulin-Different-Phenotype (%) [7]: 53%
Total Cell Count [7]: 175
Population Apoptotic (%) [8]: 41%
Population Fragmented Nuclei (%) [8]: 30%
Population Healthy Nuclei (%) [8]: 36%
Population Hoechst High Intensity Objects (%) [8]: 7%
Population Membrane Permeable-Phenotype (%) [8]: 10%
Population Mitochondria Different-Phenotype (%) [8]: 25%
Population Mitotic Cells (%) [8]: 58%
Population Normal (%) [8]: 92%
Population Pyknosed Nuclei (%) [8]: 32%
Population Tubulin-Different-Phenotype (%) [8]: 84%
Total Cell Count [8]: 187
Population Apoptotic (%) [9]: 82%
Population Fragmented Nuclei (%) [9]: 21%
Population Healthy Nuclei (%) [9]: 65%
Population Hoechst High Intensity Objects (%) [9]: 1%
Population Membrane Permeable-Phenotype (%) [9]: 3%
Population Mitochondria Different-Phenotype (%) [9]: 1%
Population Mitotic Cells (%) [9]: 17%
Population Normal (%) [9]: 98%
Population Pyknosed Nuclei (%) [9]: 13%
Population Tubulin-Different-Phenotype (%) [9]: 28%
Total Cell Count [9]: 130
Population Apoptotic (%) [10]: 45%
Population Fragmented Nuclei (%) [10]: 31%
Population Healthy Nuclei (%) [10]: 53%
Population Membrane Permeable-Phenotype (%) [10]: 6%
Population Mitochondria Different-Phenotype (%) [10]: 4%
Population Mitotic Cells (%) [10]: 54%
Population Pyknosed Nuclei (%) [10]: 14%
Population Tubulin-Different-Phenotype (%) [10]: 38%
Total Cell Count [10]: 156
Population Apoptotic (%) [11]: 70%
Population Fragmented Nuclei (%) [11]: 35%
Population Healthy Nuclei (%) [11]: 51%
Population Hoechst High Intensity Objects (%) [11]: 13%
Population Membrane Permeable-Phenotype (%) [11]: 0%
Population Mitochondria Different-Phenotype (%) [11]: 26%
Population Mitotic Cells (%) [11]: 30%
Population Normal (%) [11]: 86%
Population Pyknosed Nuclei (%) [11]: 13%
Population Tubulin-Different-Phenotype (%) [11]: 64%
Total Cell Count [11]: 170
Population Apoptotic (%) [12]: 76%
Population Fragmented Nuclei (%) [12]: 40%
Population Healthy Nuclei (%) [12]: 47%
Population Hoechst High Intensity Objects (%) [12]: 6%
Population Membrane Permeable-Phenotype (%) [12]: 13%
Population Mitochondria Different-Phenotype (%) [12]: 19%
Population Mitotic Cells (%) [12]: 23%
Population Normal (%) [12]: 93%
Population Pyknosed Nuclei (%) [12]: 11%
Population Tubulin-Different-Phenotype (%) [12]: 86%
Total Cell Count [12]: 198

Source: ChEMBL document CHEMBL5058577, “EUbOPEN Chemogenomics Library 2 (Multiplex)” (2022)
